Laboratory results taken from ChEMBL document CHEMBL1141109, “Synthesis of an estrogen receptor beta-selective radioligand: 5-[18F]fluoro-(2R,3S)-2,3-bis(4-hydroxyphenyl)pentanenitrile and comparison of in vivo distribution with 16alpha-[18F]fluoro-17beta-estradiol” (J Med Chem, 2005).

How the values were obtained:
[1] = Biodistribution of [18F]FEDPN in beta estrogen receptor knock out mouse uterus after 30 min; (n=3); assay type: ADME, organism-based; conditions: in vivo, 0.5 h
In short: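 αERKO and βERKO mice were fed estrogen-free chow and staged by daily vaginal smears. Mice in a nonestrous stage each received 11 µCi tracer in 130 µL 10% ethanol/saline. Organs were taken at 30 min, 1 h or 2 h and gamma-counted. Uptake is expressed as %ID/g ± SD, three animals per point.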

[2] = Biodistribution of [18F]FEDPN in rat ovaries after 2 h when given in tail vein; (n=5); assay type: ADME, organism-based, Female gonad; conditions: in vivo, iv
In short: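 Immature female Sprague–Dawley rats (<25 days old) under isoflurane/O2 got 20 µCi tracer in 150 µL 20% ethanol/saline by tail vein. […] Rats were killed at 30 min, 1 h or 2 h. Organs were blotted, weighed and gamma-counted against an injectate standard. Data are %ID/g ± SD, five rats per point.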

[3] = Biodistribution of [18F]FEDPN in beta estrogen receptor knock out mouse brain after 1 h; (n=3); assay type: ADME, organism-based; conditions: in vivo
In short: (§1)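 αERKO and βERKO mice, staged by daily vaginal smears and kept on estrogen-free chow, were studied in a nonestrous stage. Each mouse received 11 μCi of tracer in 130 μL of 10% ethanol/saline. Mice were killed at 30 min, 1 h or 2 h (n = 3 each). Organs were removed, blotted, weighed and gamma-counted against an injectate standard. Uptake is given as %ID/g ± SD.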

[4] = Biodistribution of [18F]-FEDPN in rat kidney after 2 hr when given in tail vein; (n=5); assay type: ADME, organism-based; conditions: in vivo, iv
In short: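 Immature female Sprague–Dawley rats (<25 days old) anesthetized with isoflurane/O2. Given 20 µCi tracer by tail vein in 150 µL of 20% ethanol/saline. […] Killed at 30 min, 1 h or 2 h. Blood and organs blotted, weighed and gamma-counted against a standard dilution of the injectate. Reported as %ID/g ± SD, n=5.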

[5] = Biodistribution of [18F]FEDPN in alpha estrogen receptor knock out mouse liver after 1 h; (n=3); assay type: ADME, organism-based; conditions: in vivo
In short: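 ERKO female mice (αERKO or βERKO), rested 48 h after shipping, placed on estrogen-free chow, and staged by daily vaginal smears. Injected in a nonestrous stage with 11 µCi [18F]FEDPN in 130 µL of 10% ethanol/saline. Killed at 30 min, 1 h or 2 h. Organs counted and reported as %ID/g ± SD, three animals per point.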

[6] = Biodistribution of [18F]FEDPN in beta estrogen receptor knock out mouse muscle after 1 h; (n=3); assay type: ADME, organism-based, Muscle tissue; conditions: in vivo; in short: as §1
[7] = biological target: Estrogen receptor (Mus musculus) (UniProt O08537+P19785); assay: Ratio of [18F]FEDPN uptake in uterus of ERbeta KO-mouse and ERalpha KO-mouse (nonestrus) after 1 hr
Estrogen receptor (Mus musculus), sequence (O08537 whole entry, looked up): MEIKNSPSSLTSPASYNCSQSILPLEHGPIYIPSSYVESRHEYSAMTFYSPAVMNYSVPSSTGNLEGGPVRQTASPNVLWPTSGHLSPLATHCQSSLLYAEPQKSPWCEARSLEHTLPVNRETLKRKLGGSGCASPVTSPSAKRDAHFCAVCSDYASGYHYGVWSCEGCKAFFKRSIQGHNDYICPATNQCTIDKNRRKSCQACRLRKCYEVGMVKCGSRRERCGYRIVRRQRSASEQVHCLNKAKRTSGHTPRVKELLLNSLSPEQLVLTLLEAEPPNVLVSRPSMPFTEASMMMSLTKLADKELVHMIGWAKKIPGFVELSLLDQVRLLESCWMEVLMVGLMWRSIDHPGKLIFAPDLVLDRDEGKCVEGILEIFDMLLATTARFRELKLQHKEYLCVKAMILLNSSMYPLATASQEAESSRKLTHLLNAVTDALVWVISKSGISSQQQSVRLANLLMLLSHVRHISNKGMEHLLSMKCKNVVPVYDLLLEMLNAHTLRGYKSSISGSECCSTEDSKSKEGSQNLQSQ
Estrogen receptor (Mus musculus), sequence (P19785 whole entry, looked up): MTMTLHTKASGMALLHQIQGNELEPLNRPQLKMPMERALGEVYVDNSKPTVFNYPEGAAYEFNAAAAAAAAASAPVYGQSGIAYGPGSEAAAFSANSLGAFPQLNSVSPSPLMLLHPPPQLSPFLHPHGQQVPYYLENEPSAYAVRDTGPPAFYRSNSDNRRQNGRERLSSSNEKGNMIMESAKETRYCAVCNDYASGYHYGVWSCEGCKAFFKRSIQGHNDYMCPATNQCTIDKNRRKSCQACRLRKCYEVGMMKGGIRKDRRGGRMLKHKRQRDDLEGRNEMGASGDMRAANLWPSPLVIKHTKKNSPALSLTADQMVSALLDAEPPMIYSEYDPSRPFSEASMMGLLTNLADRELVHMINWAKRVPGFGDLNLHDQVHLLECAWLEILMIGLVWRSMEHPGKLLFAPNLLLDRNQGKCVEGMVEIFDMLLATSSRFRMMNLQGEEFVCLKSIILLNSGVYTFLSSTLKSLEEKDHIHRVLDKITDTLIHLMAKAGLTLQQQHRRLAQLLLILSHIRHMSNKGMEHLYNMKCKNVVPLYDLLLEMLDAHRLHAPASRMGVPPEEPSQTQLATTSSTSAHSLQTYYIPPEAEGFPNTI

[8] = Biodistribution of [18F]FES in alpha estrogen receptor knock out mouse bone after 1 h; (n=3); assay type: ADME, organism-based, Bone element; conditions: in vivo
In short: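 Female αERKO mice were rested 48 h after shipping and fed estrogen-free chow. They were staged by daily vaginal smears and studied in diestrus. Each received 13 µCi [18F]FES in 100 µL 10% ethanol/saline and was sacrificed at 30 min, 1 h or 2 h (n = 3 per time). Tissue uptake is given as %ID/g ± SD.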

Row | SMILES | Biodistribution [1] [%ID/g] | Biodistribution [2] [%ID/g] | Biodistribution [3] [%ID/g] | Biodistribution [4] [%ID/g] | Biodistribution [5] [%ID/g] | Biodistribution [6] [%ID/g] | Ratio [7] | Biodistribution [8] [%ID/g]
1 | N#C[C@H](c1ccc(O)cc1)[C@@H](CCF)c1ccc(O)cc1 | 1.85 | 0.21 | 0.47 | 0.97 | 3.8 | 0.75 | 1.46 | –
2 | C[C@]12CC[C@@H]3c4ccc(O)cc4CC[C@H]3[C@@H]1C[C@@H](F)[C@@H]2O [FLUOROESTRADIOL] | – | – | – | – | – | – | – | 0.24
